Values belong to the molecule of their own block, whether it stands above or below them. Numbered stars: 1 amine (or outer) side, 2 acyl side, 3 side chain; on linkers, the order of the positions; unused ones are H or OH. Bridge positions count the residues as written; N and C are the ends. Side chains are listed from the residue outwards. Ends that are not written are not given here. Peptide text beside a SMILES is read from it. * marks the point of attachment. X1 = CC(=NO)C(C)(C)NCCC(CCNC(C)(C)C(C)=NO)CCN*; Glutaryl = O=C(CCCC(=O)[*:2])[*:1]
Columns and labels:
[1] = tested on: extracellular domain of human Met; conditions: fluorescence polarization; cited from earlier work
MKN-45 xenografts [2] = test: Longitudinal [^99mTc]-Met peptide SPECT imaging during PHA 665752 treatment; assay type: in vivo, athymic female nude mice (human MKN-45 tumor); conditions: for decrease in [^99mTc]-Met peptide tumor uptake (%ID/g) vs vehicle: PHA 665752 15 mg/kg i.p. daily
Summary of the method: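 Female nude mice carried s.c. MKN-45 xenografts, 30–50 mm³ at baseline. They received the Met TKI at 15 mg/kg i.p. in 5% DMSO:saline, or vehicle, daily for 3–4 weeks. SPECT/CT imaging was done 90 min after injection of ⁹⁹ᵐTc-labelled Met peptide, at baseline and then weekly. Tumour uptake was expressed as %ID/g normalised to a 20 g mouse. n = 9 per group; groups were compared by Welch t-test.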

MKN-45 xenografts [3] = test: Tumor volume by 3D ultrasonography, [^99mTc]-Met peptide imaged cohort; assay type: in vivo, athymic female nude mice (human MKN-45 tumor); conditions: 15 mg/kg i.p. daily
Summary of the method: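 After each weekly SPECT/CT session in the daily-dosed MKN-45 cohort (Met TKI 15 mg/kg i.p.), 3D ultrasonography was run at 40 MHz with a 0.076 mm step size. Tumour volume was obtained with a parallel ROI algorithm and expressed as % increase from baseline. n = 9 per group; groups were compared by Welch t-test (p < .05).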

MKN-45 xenografts [4] = test: Tumor weight and histologic grading; assay type: in vivo, athymic female nude mice (human MKN-45 tumor)
Summary of the method: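 SPECT-imaged MKN-45 mice, given the Met TKI daily i.p. or vehicle, were euthanised after the last imaging session at 3 weeks. Tumours were weighed (> 0.5 g counted) and formalin-fixed, paraffin-embedded sections were stained with H&E (necrosis, graded up to +4 severe) or ApopTag (apoptosis).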

shed Met = test: Plasma shed Met electrochemiluminescent immunoassay; assay type: in vivo, human Met in mouse xenograft plasma; conditions: for slope plasma shed Met/tumor mass: PHA-treated
Summary of the method: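 Blood was collected into EDTA tubes and centrifuged. Plasma was fast-frozen and stored at −70°C; samples from radiolabel-imaged mice were assayed after the radioactivity had decayed. Soluble Met ectodomain was measured by two-site electrochemiluminescent immunoassay with ruthenium-chelate-tagged detection antibody, against a recombinant Met ectodomain–IgG-Fc standard. Naive cohorts were sampled at 1–4 weeks, imaged cohorts at the end. Values were correlated with tumour mass by Spearman analysis, and slopes were given as ng/mL per g.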

MKN-45 xenografts [5] = test: Longitudinal Cy5^⋆⋆-Met peptide fluorescence imaging during PHA 665752 treatment; assay type: in vivo, athymic female nude mice (human MKN-45 tumor); conditions: for decrease in Cy5^⋆⋆-Met fluorescent signal intensity in tumors vs vehicle: PHA 665752 5 days on/2 days off, n = 9, p < .05
MKN-45 xenografts [6] = test: Tumor weight and histologic grading, Cy5^⋆⋆-Met peptide imaged cohort; assay type: in vivo, athymic female nude mice (human MKN-45 tumor); conditions: treated
Summary of the method: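 Fluorescence-imaged MKN-45 mice, given the Met TKI 5 days on/2 days off or vehicle, were euthanised after the last imaging session (18 or 25 days). Tumours were weighed (fraction > 0.5 g), fixed in 10% neutral-buffered formalin and paraffin-embedded. Sections were stained with H&E for necrosis and ApopTag for apoptosis, then graded. n = 9 per group.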

[7] = tested on: gastric carcinoma cells (including MKN-45 cells); conditions: cited from earlier work
[8] = tested on: human lung carcinoma cells; conditions: cited from earlier work
Met tyrosine kinase = conditions: cited from earlier work
[9] = tested on: tumor responses to Met-targeted therapeutics; conditions: ref [19],[26],[47],[48], cited from earlier work
Met (U87-MG cells) = test: Saturation binding, U87-MG cells; design: species or system human
Summary of the method: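 U87-MG cells were grown in DMEM with 2 mM L-glutamine, 0.1 mM NEAA, 1 mM pyruvate and 10% FBS, then placed in tubes (0.2–1.0 × 10⁶ cells) on the assay day. Duplicates were incubated with 0.2–10 nM ⁹⁹ᵐTc-labelled Met peptide for 2 h at 4°C, with nonspecific binding defined by 10^−6.3 M unlabelled peptide. Pellets were washed twice with PBS and counted. MKN-45 cells were plated (0.2 × 10⁶/well) the day before and trypsinised for counting. Kd and Bmax came from one-site nonlinear fits.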

in vivo [10] = test: in vivo; design: species or system athymic female nude mice (human MKN-45 tumor); conditions: female, athymic nude (Ncr-nu/nu), mouse, iv, total radioactivity
MKN-45 xenografts [11] = test: in vivo; design: species or system athymic female nude mice (human MKN-45 tumor)
in vivo [12] = test: in vivo; design: species or system athymic female nude mice (human SNU-16 tumor); conditions: female, athymic nude (Ncr-nu/nu), mouse, iv, total radioactivity
SNU-16 xenografts = test: in vivo; design: species or system athymic female nude mice (human SNU-16 tumor)
in vivo [13] = test: in vivo; design: species or system athymic female nude mice (human U87-MG tumor); conditions: female, athymic nude (Ncr-nu/nu), mouse, iv, total radioactivity
U87-MG xenografts = test: in vivo; design: species or system athymic female nude mice (human U87-MG tumor)
MKN-45 xenografts [14] = assay type: in vivo, athymic female nude mice (human MKN-45 tumor); conditions: 60 minutes postinjection
MKN-45 xenografts [15] = tested on: MKN-45 xenografts; design: species or system athymic female nude mice (human MKN-45 tumor); conditions: in vivo
[16] = target: T1, hepatocyte growth factor tyrosine kinase receptor (Met) (human (endogenous in MKN-45 and U87-MG), UniProt P08581 25-1390); test: radioligand binding
[17] = target: T1, hepatocyte growth factor tyrosine …; test: in vivo biodistribution with blocking

T1 sequence (P08581 25-1390): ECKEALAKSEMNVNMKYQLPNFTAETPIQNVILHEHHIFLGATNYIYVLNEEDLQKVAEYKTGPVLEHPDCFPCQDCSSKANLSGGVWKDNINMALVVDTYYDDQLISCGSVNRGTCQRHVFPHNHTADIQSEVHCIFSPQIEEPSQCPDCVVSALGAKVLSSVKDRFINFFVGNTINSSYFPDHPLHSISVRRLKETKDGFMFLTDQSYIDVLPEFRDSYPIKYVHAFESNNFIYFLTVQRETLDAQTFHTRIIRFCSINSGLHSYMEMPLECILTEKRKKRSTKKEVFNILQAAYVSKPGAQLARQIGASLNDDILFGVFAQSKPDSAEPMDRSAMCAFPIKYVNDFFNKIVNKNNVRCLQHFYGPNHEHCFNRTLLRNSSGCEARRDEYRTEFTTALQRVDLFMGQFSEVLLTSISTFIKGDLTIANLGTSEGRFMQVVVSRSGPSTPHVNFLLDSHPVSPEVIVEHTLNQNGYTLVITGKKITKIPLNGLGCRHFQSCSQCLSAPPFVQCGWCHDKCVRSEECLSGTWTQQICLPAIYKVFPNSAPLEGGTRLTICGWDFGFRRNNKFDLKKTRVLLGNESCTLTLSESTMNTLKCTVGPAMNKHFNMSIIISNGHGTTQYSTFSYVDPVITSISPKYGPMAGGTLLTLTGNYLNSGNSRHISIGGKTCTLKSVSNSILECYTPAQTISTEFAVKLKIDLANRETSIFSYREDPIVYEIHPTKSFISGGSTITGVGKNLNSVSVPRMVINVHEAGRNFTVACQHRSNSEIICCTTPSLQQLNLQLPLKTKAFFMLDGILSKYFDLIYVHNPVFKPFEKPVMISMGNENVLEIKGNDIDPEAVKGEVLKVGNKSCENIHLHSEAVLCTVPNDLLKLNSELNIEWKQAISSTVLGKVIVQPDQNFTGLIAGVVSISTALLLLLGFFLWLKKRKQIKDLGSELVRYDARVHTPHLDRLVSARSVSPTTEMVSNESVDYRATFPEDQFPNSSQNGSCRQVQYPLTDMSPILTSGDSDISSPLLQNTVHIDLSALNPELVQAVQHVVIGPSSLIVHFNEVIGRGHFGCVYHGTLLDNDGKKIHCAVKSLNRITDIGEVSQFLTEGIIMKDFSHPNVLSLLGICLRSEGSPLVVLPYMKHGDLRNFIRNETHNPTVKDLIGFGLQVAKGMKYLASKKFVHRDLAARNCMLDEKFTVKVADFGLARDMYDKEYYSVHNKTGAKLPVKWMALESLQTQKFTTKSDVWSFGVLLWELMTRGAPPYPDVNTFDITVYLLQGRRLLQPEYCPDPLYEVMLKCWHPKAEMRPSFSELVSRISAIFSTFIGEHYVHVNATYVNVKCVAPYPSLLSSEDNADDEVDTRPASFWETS

Molecule: Cys4–16, 6–14; Ac-Ala-Gly-Ser-Cys-Tyr-Cys-Ser-Gly-Pro-Pro-Arg-Phe-Glu-Cys-Trp-Cys-Tyr-Glu-Thr-Glu-Gly-Thr-Gly-Gly-Gly-Lys (bicyclic or more) [unlabeled Met peptide]
IC50 [1]: 90 nM

Molecule: Cc1[nH]c(/C=C2\C(=O)Nc3ccc(S(=O)(=O)Cc4c(Cl)cccc4Cl)cc32)c(C)c1C(=O)N1CCC[C@@H]1CN1CCCC1 [PHA 665752, (2R)-1-[[5-[(Z)-[5-[[(2,6-dichlorophenyl)methyl]sulfonyl]-1,2-dihydro-2-oxo-3H-indol-3-ylidene]methyl]-2,4-dimethyl-1H-pyrrol-3-yl]–carbonyl]-2-(1-pyrrolidinylmethyl) pyrrolidine]
tumor uptake of [^99mTc]-Met peptide after PHA 665752 (MKN-45 xenografts [2]; MKN-45 xenografts): significantly decreased as early as 1 week
decrease in [^99mTc]-Met peptide tumor uptake (%ID/g) vs vehicle (MKN-45 xenografts [2]; day 8, n = 9, p = .005): 43%
decrease in [^99mTc]-Met peptide tumor uptake (%ID/g) vs vehicle (MKN-45 xenografts [2]; day 21, n = 9, not significant): 25%
decrease in tumor volume vs vehicle (MKN-45 xenografts [3]; day 8, n = 9, not significant): 25%
decrease in tumor volume vs vehicle (MKN-45 xenografts [3]; day 21, n = 9, p = .016): 55%
tumors with moderately severe apoptosis (MKN-45 xenografts [4]; ApopTag, after 3 weeks PHA 665752): 22%
fraction of severely necrotic tumors (MKN-45 xenografts [4]; H&E, after 3 weeks PHA 665752 (vehicle also 78%)): 78%
fraction of tumors > 0.5 g (MKN-45 xenografts [4]; after 3 weeks PHA 665752): 44%
increase in plasma shed Met (ng/mL per g tumor) vs vehicle (shed Met; 1, 2, and 3 to 4 weeks after treatment): ~ 2 fold
slope plasma shed Met/tumor mass (shed Met; imaged xenografts, n = 7 (vehicle 43.7)): 77.7 (ng/mL)/(g)
slope plasma shed Met/tumor mass (shed Met; nonimaged xenografts (vehicle 43.8)): 77.5 (ng/mL)/(g)
fluorescent signal intensity and tumor volume vs vehicle (MKN-45 xenografts [5]; 25 days, n = 6 treated, 5 vehicle): these decreases were not significant
decrease in Cy5^⋆⋆-Met fluorescent signal intensity in tumors vs vehicle (MKN-45 xenografts [5]; 11 days): 54%
decrease in Cy5^⋆⋆-Met fluorescent signal intensity in tumors vs vehicle (MKN-45 xenografts [5]; 18 days): 55%
tumors with minimal (1+) apoptosis (MKN-45 xenografts [6]; 18 or 25 days (vehicle 78%)): 33%
tumors > 0.5 g (MKN-45 xenografts [6]; 18 or 25 days (vehicle 89%)): 78%
drug resistance on prolonged exposure [7]: acquired drug resistance associated with increased levels of Met
extracellular Met expression [7]: extracellular Met expression appeared unchanged
inhibition of Met phosphorylation [7]: pronounced inhibition of Met phosphorylation
total surface Met expression [8]: total surface Met expression increased
tumorigenicity, apoptosis and necrosis (Met tyrosine kinase): reduction of tumorigenicity accompanied with increases in apoptosis and necrosis

Molecule: OC[C@H]1OC(O)[C@H]([18F])[C@@H](O)[C@@H]1O (some centres unmarked) [[^18F]FDG, [^18F]fluorodeoxyglucose]
PET detection of tumor response to crizotinib ([9]; Met intracellular kinase inhibition): failed to detect tumor responses
PET detection of tumor response to CE-355621 ([9]; mAb targeting the Met extracellular domain): detected early tumor responses

Molecule: Cc1cn([C@H]2C[C@H]([18F])[C@@H](CO)O2)c(=O)[nH]c1=O [[^18F]FLT, [^18F]fluorothymidine]
PET detection of tumor response to crizotinib and BAY 853474 [9]: detected a robust tumor response

Molecule: CC(=O)N[C@@H](C)C(=O)NCC(=O)N[C@@H](CO)C(=O)N[C@H]1CSSC[C@@H](C(=O)N[C@@H](Cc2ccc(O)cc2)C(=O)N[C@@H](CCC(=O)O)C(=O)N[C@H](C(=O)N[C@@H](CCC(=O)O)C(=O)NCC(=O)N[C@H](C(=O)NCC(=O)NCC(=O)NCC(=O)N[C@@H](CCCCNC(=O)CCCC(=O)NCCC(CCNC(C)(C)C(C)=NO)CCNC(C)(C)C(C)=NO)C(N)=O)[C@@H](C)O)[C@@H](C)O)NC(=O)[C@H](Cc2c[nH]c3ccccc23)NC(=O)[C@@H]2CSSC[C@H](NC(=O)[C@H](Cc3ccc(O)cc3)NC1=O)C(=O)N[C@@H](CO)C(=O)NCC(=O)N1CCC[C@H]1C(=O)N1CCC[C@H]1C(=O)N[C@@H](CCCNC(=N)N)C(=O)N[C@@H](Cc1ccccc1)C(=O)N[C@@H](CCC(=O)O)C(=O)N2 (some centres unmarked) [[^99mTc]-Met peptide, metal not drawn] (Ac-AGSCYCSGPPRFECWCYETEGTGGGK([Glutaryl-X1])-NH2; disulfide 4-16, 6-14; C-terminus assumed)
specific binding (Met (U87-MG cells); U87-MG cells (low Met), 2 hours at 4°C): < 40%
Bmax U87-MG lower than MKN-45 (Met (U87-MG cells); U87-MG vs MKN-45 cells): ~ 90 fold
tissue to tissue ratio at 0.5 h (in vivo [10]): 9.8 ± 2.1
tissue to tissue ratio at 1 h (in vivo [10]): 30.1 ± 3.3
tissue to tissue ratio at 2 h (in vivo [10]): 49.6 ± 11.3
tissue to tissue ratio at 3 h (in vivo [10]): 55.2 ± 13.4
clearance (MKN-45 xenografts [11]): > 70%
kidney to muscle ratio exceeding tumor to muscle ratio (MKN-45 xenografts [11]): 1.6-3 fold
primary route of excretion (MKN-45 xenografts [11]): renal clearance as the primary route of excretion
tissue uptake at 0.5 h (in vivo [12]): 4.59 ± 0.5 %ID/g
tissue uptake at 1 h (in vivo [12]): 2.61 ± 0.82 %ID/g
tissue uptake at 2 h (in vivo [12]): 1.3 ± 0.34 %ID/g
tumor to muscle ratio reduced vs MKN-45 (SNU-16 xenografts): 2-4 fold
uptake in nontarget tissues (SNU-16 xenografts): comparable to the MKN-45 xenografts
tissue uptake at 1 h (in vivo [13]): 1.19 ± 0.11 %ID/g
tissue uptake at 2 h (in vivo [13]): 0.71 ± 0.15 %ID/g
tissue uptake at 3 h (in vivo [13]): 0.58 ± 0.09 %ID/g
tumor to muscle ratio reduced vs MKN-45 (U87-MG xenografts): 10-16 fold
visualization of MKN-45 tumors (MKN-45 xenografts [14]): clearly visualized at 60 minutes
effect on shed Met plasma concentrations (shed Met; imaged vs nonimaged xenografts): does not appear to alter shed Met plasma concentrations
reduction in slope (%ID/g), larger vs smaller tumors (MKN-45 xenografts [15]): 2-3 fold
slope (%ID/g) of total uptake per tumor vs tumor weight (MKN-45 xenografts [15]): 4.2 %ID/g
IC50 [1]: ~200 nM

Kd [16]: 3.31 nM
Molecule: Ac-AGSCYCSGPPRFECWCYETEGTGGGK(cPn216) (disulfide 6-14, 4-16; also: 99mTc chelated by cPn216) [[^99mTc]-Met peptide (AH-113018)]

percent decrease of tumor to muscle ratio of [^99mTc]-Met peptide [17]: 53%
Molecule: Ac-AGSCYCSGPPRFECWCYETEGTGGGK (disulfide 6-14, 4-16; also: trifluoroacetate salt) [unlabeled Met peptide (AH-111972 trifluoracetate salt [DX-1662])]

Source: publication PMC7709139 (Molecular imaging, 2015)
